Assay results from ChEMBL document CHEMBL4680156, “Discovery of novel pyrido-pyrrolidine hybrid compounds as alpha-glucosidase inhibitors and alternative agent for control of type 1 diabetes” (Eur J Med Chem, 2020).
Active and inactive are the calls of the source. The rule behind the calls is not given here.

How the values were obtained:
[1] = target: T1, Tissue alpha-L-fucosidase (Bos taurus, UniProt Q2KIM0); test: Inhibition of bovine kidney alpha-fucosidase using […] as substrate incubated for 10 mins by spectrophotometric method
T1 sequence (Q2KIM0 whole entry): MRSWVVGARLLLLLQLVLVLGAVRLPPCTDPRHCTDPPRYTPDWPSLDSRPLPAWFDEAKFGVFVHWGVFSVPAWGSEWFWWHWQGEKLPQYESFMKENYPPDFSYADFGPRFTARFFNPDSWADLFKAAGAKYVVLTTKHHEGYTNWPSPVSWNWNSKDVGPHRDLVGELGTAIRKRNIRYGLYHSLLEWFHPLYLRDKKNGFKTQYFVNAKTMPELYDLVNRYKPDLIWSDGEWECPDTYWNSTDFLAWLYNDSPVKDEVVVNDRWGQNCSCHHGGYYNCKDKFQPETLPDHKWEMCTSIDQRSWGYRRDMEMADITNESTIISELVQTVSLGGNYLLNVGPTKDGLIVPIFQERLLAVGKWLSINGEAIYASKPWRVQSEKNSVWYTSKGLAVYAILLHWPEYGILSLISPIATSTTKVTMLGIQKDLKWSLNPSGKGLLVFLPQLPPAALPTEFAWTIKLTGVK

Alpha-mannosidase = target: T2, Alpha-mannosidase (Canavalia ensiformis, UniProt C0HJB3); test: Inhibition of jack bean alpha-mannosidase using […] as substrate incubated for 10 mins by spectrophotometric method
T2 sequence (C0HJB3 whole entry): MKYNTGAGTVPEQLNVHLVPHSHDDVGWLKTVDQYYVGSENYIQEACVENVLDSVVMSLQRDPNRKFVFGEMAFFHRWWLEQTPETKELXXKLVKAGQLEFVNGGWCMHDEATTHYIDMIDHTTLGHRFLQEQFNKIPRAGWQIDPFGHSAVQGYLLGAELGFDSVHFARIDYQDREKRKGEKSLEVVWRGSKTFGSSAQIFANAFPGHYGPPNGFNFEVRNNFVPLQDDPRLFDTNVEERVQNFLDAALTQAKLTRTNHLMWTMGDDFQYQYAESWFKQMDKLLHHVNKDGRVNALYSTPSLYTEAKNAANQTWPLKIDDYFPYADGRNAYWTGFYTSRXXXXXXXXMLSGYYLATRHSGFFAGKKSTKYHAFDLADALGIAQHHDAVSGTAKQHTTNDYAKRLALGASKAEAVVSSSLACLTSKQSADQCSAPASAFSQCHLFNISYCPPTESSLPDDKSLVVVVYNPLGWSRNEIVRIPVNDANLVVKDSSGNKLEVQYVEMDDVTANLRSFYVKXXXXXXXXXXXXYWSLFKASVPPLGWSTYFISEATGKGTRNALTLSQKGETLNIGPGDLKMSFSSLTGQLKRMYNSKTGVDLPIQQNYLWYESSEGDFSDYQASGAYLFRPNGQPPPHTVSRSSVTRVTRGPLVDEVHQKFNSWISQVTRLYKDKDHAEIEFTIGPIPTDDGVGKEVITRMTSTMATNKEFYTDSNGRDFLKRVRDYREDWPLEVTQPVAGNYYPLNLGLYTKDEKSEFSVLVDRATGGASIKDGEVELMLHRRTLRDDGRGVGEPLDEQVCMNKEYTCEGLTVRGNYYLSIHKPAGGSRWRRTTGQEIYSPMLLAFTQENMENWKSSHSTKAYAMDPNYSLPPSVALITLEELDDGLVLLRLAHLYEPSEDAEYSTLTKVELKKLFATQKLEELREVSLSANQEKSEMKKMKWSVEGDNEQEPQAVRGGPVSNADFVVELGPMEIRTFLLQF

[2] = Inhibition of Saccharomyces cerevisiae alpha-glucosidase using PNPG as substrate incubated for 10 mins by spectrophotometric method
[3] = target: T3, Alpha-mannosidase (Canavalia ensiformis) (UniProt C0HJB3); test: Inhibition of jack bean alpha-mannosidase at 1 mM using […] as substrate incubated for 10 mins by spectrophotometric method
T3 sequence (whole entry): T2 sequence (C0HJB3 whole entry)

[4] = Inhibition of Saccharomyces cerevisiae alpha-glucosidase assessed as reduction in p-nitrophenol release using p-nitrophenyl glycoside as substrate by spectrophotometric analysis
[5] = Inhibition of Wistar rat intestinal maltase assessed as reduction in released D-glucose level using maltose as substrate by colorimetric assay; assay type: tissue-based, Intestine
[6] = target: T4, Tissue alpha-L-fucosidase (Bos taurus) (UniProt Q2KIM0); test: Inhibition of bovine kidney alpha-fucosidase at 1 mM using […] as substrate incubated for 10 mins by spectrophotometric method
T4 sequence (whole entry): T1 sequence (Q2KIM0 whole entry)

[7] = Inhibition of Saccharomyces cerevisiae alpha-glucosidase assessed as reduction in p-nitrophenol liberation using PNPG as substrate preincubated with substrate for 5 mins followed by incubation with enzyme for 5 mins
Saccharomyces cerevisiae = test: Inhibition of Saccharomyces cerevisiae alpha-glucosidase at 1 mM using PNPG as substrate incubated for 10 mins by spectrophotometric method
Rattus norvegicus [8] = test: Antidiabetic activity against STZ-induced type 1 diabetic Sprague-Dawley rat model assessed as decrease in fasting blood glucose level at 60 mg/kg, po administered once daily for 28 days; assay type: functional, organism-based; details: time 28.0 day
How it was run: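 Male Sprague-Dawley rats (250–320 g, 8–10 weeks) were given STZ 70 mg/kg ip once in 0.1 mmol/L citrate buffer, pH 4.5. Rats with random glucose >125 mg/dl at 4 days were counted diabetic. Dosing was 60 mg/kg in 0.5% saline by gavage once daily for 4 weeks, n=6 per group. After a 6 h fast, tail blood glucose was read by glucometer. Data are mean ± SD; 2-way ANOVA.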

Rattus norvegicus [9] = test: Decrease in post prandial glucose level in type 1 diabetic Sprague-Dawley rat model at 60 mg/kg, po administered once daily for 28 days; details: time 28.0 day
[10] = Toxicity in STZ-treated diabetic Sprague-Dawley rat model assessed as decrease in body weight at 60 mg/kg, po administered once daily for 28 days; assay type: organism-based; details: in vivo, 672 h, time 28 day
How it was run: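 Male Sprague-Dawley rats (250–320 g, 8–10 weeks) were made diabetic with a single STZ dose (70 mg/kg ip in 0.1 mmol/L citrate buffer, pH 4.5). Random glucose above 125 mg/dl defined diabetes. Dosing was 60 mg/kg in 0.5% saline by gastric gavage once daily for 4 weeks, n=6 per group, with vehicle controls. Body weight was recorded before and after treatment; mean ± SD, 2-way ANOVA.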

[11] = Inhibition of Saccharomyces cerevisiae alpha-glucosidase using maltose as substrate preincubated for 5 mins followed by substrate addition and measured after 15 mins by LC-TQ-MS/MS analysis
Maltase-glucoamylase = Maltase-glucoamylase (Homo sapiens, UniProt O43451); test: Inhibition of alpha-glucosidase (unknown origin) using sucrose as substrate incubated for 30 mins
[12] = Inhibition of rice alpha-glucosidase; design: species or system Oryza sativa
[13] = Inhibition of fungi maltase
How it was run: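 Yeast α-glucosidase, 0.1 IU per well, was added to 2 mM 4-nitrophenyl α-D-glucopyranoside in 10 mM potassium phosphate pH 7.2, with compound from DMSO at 2–10 μM. Plates ran 10 min at 37 °C and were read at 430 nm. Inhibition was calculated against a buffer control, and IC50 came from three independent assays run in triplicate.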

Sequence of Maltase-glucoamylase (O43451 whole entry): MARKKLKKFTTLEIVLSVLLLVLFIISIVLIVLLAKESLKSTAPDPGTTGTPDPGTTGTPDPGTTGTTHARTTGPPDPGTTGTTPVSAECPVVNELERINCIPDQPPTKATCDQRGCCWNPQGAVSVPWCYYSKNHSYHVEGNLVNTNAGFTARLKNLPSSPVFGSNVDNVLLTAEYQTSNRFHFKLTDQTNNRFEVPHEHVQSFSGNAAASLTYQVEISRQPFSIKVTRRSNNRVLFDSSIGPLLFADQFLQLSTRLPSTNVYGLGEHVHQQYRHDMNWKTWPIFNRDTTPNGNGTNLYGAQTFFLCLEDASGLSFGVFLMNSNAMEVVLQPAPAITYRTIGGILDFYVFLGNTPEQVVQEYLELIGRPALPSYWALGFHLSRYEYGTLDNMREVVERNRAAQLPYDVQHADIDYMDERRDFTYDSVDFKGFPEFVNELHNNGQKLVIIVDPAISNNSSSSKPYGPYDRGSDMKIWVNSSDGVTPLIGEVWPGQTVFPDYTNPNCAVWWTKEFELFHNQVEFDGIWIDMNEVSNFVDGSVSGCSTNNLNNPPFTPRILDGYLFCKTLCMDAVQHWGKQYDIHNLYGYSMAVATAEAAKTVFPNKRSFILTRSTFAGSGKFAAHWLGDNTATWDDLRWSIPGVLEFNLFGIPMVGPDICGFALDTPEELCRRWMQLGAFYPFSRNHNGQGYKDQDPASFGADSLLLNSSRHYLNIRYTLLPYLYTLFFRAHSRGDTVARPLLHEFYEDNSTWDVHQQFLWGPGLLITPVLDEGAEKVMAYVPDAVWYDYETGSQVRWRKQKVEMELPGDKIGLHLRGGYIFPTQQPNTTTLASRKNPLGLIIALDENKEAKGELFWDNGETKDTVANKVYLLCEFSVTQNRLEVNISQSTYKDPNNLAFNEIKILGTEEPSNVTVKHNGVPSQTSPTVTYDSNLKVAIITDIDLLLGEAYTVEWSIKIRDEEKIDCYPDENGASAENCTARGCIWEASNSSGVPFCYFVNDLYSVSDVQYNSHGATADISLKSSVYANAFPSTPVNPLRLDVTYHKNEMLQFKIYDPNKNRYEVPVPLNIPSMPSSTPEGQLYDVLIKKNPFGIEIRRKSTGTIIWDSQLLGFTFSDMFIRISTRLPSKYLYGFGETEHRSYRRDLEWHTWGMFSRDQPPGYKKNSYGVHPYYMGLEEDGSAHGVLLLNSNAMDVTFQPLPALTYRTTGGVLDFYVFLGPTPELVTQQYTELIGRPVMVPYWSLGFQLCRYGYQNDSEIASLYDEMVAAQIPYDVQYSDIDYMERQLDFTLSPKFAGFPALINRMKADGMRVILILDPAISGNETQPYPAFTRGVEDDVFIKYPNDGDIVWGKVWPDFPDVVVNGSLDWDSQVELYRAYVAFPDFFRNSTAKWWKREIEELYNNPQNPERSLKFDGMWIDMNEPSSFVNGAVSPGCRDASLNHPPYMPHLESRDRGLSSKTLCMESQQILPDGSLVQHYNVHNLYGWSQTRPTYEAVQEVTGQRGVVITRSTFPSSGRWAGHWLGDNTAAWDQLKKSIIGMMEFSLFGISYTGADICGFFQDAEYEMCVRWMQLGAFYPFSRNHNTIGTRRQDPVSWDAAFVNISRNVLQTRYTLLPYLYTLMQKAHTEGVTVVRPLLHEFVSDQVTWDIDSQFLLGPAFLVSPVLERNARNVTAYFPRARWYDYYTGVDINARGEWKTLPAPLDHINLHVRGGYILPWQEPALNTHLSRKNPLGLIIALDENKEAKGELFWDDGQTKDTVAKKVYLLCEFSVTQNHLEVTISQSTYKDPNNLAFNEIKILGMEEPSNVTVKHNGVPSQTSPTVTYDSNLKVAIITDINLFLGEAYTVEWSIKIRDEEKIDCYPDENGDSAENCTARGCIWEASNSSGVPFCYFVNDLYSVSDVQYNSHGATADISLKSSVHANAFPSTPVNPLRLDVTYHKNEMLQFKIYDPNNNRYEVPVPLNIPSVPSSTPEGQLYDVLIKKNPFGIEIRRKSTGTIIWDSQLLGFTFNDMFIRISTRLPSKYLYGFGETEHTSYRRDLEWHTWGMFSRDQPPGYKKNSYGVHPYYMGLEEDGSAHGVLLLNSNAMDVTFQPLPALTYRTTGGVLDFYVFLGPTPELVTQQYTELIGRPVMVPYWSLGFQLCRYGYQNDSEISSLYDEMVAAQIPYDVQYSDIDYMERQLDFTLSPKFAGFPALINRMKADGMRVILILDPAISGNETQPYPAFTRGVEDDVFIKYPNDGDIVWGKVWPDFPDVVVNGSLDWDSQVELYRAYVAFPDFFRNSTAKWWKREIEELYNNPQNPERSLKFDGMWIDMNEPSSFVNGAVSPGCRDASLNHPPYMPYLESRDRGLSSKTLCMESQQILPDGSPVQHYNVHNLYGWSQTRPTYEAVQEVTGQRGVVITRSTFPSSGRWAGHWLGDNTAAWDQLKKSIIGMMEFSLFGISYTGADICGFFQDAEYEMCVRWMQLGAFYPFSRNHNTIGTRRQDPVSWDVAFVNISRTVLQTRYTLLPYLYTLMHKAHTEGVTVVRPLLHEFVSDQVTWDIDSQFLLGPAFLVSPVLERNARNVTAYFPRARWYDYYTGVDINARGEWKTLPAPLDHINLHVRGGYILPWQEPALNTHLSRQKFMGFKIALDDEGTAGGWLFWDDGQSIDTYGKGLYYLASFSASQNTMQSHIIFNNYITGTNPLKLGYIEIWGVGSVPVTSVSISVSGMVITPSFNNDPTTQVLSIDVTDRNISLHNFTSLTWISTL

| Structure (SMILES) | IC50 [1] [µM] | IC50 (Alpha-mannosidase) [µM] | IC50 [2] [µM] | inhibition [3] [%] | inhibition [6] [%] | further results |
| --- | --- | --- | --- | --- | --- | --- |
| Cc1cc2c(c(=O)[nH]1)C(=O)O/C2=C\c1ccc(CO)n1Cc1ccccc1 | 51.1 | 92.3 | 20.8 |  |  |  |
| OC[C@H]1NC[C@@H](O)[C@@H]1O |  |  | 58 | < 50 |  | IC50 [4]: 0.15 µM; IC50 [5]: 5.8 µM |
| Cc1cc2c(c(=O)[nH]1)C(=O)O/C2=C\c1ccc(CO)n1CCc1c[nH]c2ccccc12 | 12.9 |  | 4.4 | < 50 |  |  |
| C=CC(C)(C)c1c(O)cc2oc3c(CC=C(C)C)c(O)c(O)cc3c(=O)c2c1O [CUDRAXANTHONE L] |  |  | 62.3 | < 50 | < 50 |  |
| Cc1ccc(S(=O)(=O)Nc2ccc(C(=O)/C=C/c3ccc(O)c(O)c3)cc2)cc1 | 91 | 105 | 82.7 |  |  |  |
| O=c1c(-c2ccc(O)cc2)coc2cc(O)cc(O)c12 [GENISTEIN] | 54 | 49 | 81 |  |  | IC50 [7]: 7 µM |
| O=C(N/N=C/c1ccc(Cl)cc1)c1ccc(-c2nc3ccccc3s2)cc1 |  | 15 | 20.5 |  | < 50 |  |
| CC(C)c1ccc(/C=C2\C(=O)Nc3cc(Cl)ccc32)cc1 | 65 | 28 | 15 |  |  |  |
| CC(C)=CCc1cc(C(=O)/C=C/c2ccc(O)c(O)c2)c(O)cc1O [BROUSSOCHALCONE A] |  |  | 101 | < 50 | < 50 |  |
| Cc1cc2c(c(=O)[nH]1)C(=O)O/C2=C\c1ccc(CO)n1CCc1ccccc1 |  |  |  | < 50 | < 50 | inhibition (Saccharomyces cerevisiae): < 50% |
| C#CCn1c(/C=C2\OC(=O)c3c2cc(C)[nH]c3=O)ccc1CO |  |  |  | < 50 | < 50 | inhibition (Saccharomyces cerevisiae): < 50% |
| C[C@H]1O[C@H](O[C@H]2[C@H](O)[C@@H](O)[C@@H](O[C@H]3[C@H](O)[C@@H](O)C(O)O[C@@H]3CO)O[C@@H]2CO)[C@H](O)[C@@H](O)[C@@H]1N[C@H]1C=C(CO)[C@@H](O)[C@H](O)[C@H]1O (stereo partly specified) [ACARBOSE] |  |  | 2.1 |  |  | Activity (Rattus norvegicus [8]): Active; inhibition (Rattus norvegicus [9]): inactive; Activity [10]: Non-Toxic |
| Cc1ccc(S(=O)(=O)Nc2cccc(C(=O)/C=C/c3ccc(O)c(O)c3)c2)cc1 | 91 | 105 | 82.7 |  |  |  |
| Cc1ccc(S(=O)(=O)Nc2ccc(C(=O)/C=C/c3ccc(O)cc3)cc2)cc1 | 91 | 105 | 82.7 |  |  |  |
| O=C1Nc2cc(Cl)ccc2/C1=C/c1ccccc1[N+](=O)[O-] | 65 | 28 | 15 |  |  |  |
| O=C1c2cccc(O)c2C(=O)c2c(O)cc(CO)cc21 [ALOE-EMODIN] | 32 |  | 26.4 | < 50 |  | IC50 [11]: 4.56 µM |
| COc1ccc([C@@H]2N[C@@H](CO)[C@H](O)[C@H]2O)cc1O [L-RADICAMINE A] | 41 | 28 | 25.2 |  |  | IC50 (Maltase-glucoamylase): 6.7 µM |
| O=C1Nc2cc(Cl)ccc2/C1=C/c1ccc(O)c(O)c1 | 65 | 28 | 15 |  |  |  |

| Structure (SMILES) | IC50 [1] [µM] | IC50 (Alpha-mannosidase) [µM] | IC50 [2] [µM] | inhibition [3] [%] | inhibition [6] [%] | further results |
| --- | --- | --- | --- | --- | --- | --- |
| CC(C)=CCc1cc(-c2oc3cc(O)c(CC=C(C)C)c(O)c3c(=O)c2O)cc(O)c1O [BROUSSONOL E] | 89 |  | 85.9 | < 50 |  |  |
| C=CC(C)(C)c1c2c(c(O)c3c(=O)c4ccc(O)c(O)c4oc13)C=CC(C)(C)O2 [MACLURAXANTHONE] |  |  | 62.3 | < 50 | < 50 |  |
| Cc1cc2c(c(=O)[nH]1)C(=O)O/C2=C\c1ccc(CO)n1-c1ccccc1 | 38.4 | 61.4 | 27.4 |  |  |  |
| Oc1cc(O)cc(/C=C/c2cc(O)c(O)c(O)c2)c1 |  |  | 31.1 | < 50 | < 50 |  |
| C=CCn1c(/C=C2\OC(=O)c3c2cc(C)[nH]c3=O)ccc1CO |  |  |  | < 50 | < 50 | inhibition (Saccharomyces cerevisiae): < 50% |
| O=C(O)c1cc(O)c2c(c1)C(=O)c1cccc(O)c1C2=O [RHEIN] | 32 |  | 26.4 | < 50 |  | IC50 [11]: 5.68 µM |
| O=c1c2cc(O)c(O)cc2oc2cc(O)cc(O)c12 |  |  | 62.3 | < 50 | < 50 |  |
| OC[C@@H]1N[C@@H](c2ccc(O)cc2)[C@H](O)[C@H]1O | 41 | 28 | 25.2 |  |  | IC50 (Maltase-glucoamylase): 9.3 µM |
| OC[C@@H]1[C@@H](O)[C@H](O)[C@H]2[C@H](O)[C@@H](O)CN21 [CASUARINE] | 82 | 51 | 41.1 |  |  | IC50 [12]: 1.2 µM; IC50 [13]: 0.7 µM |
| Cc1cc2c(c(=O)[nH]1)C(=O)O/C2=C\c1ccc(CO)n1-c1ccc(O)cc1 | 21.7 |  | 33.3 | < 50 |  |  |
| COc1cc(O)c2c(c1)C(=O)c1cc(C)cc(O)c1C2=O [PHYSCION] | 32 |  | 26.4 | < 50 |  | IC50 [11]: 5.32 µM |
| Cc1cc(O)c2c(c1)C(=O)c1cc(O)cc(O)c1C2=O [EMODIN] | 32 |  | 26.4 | < 50 |  | IC50 [11]: 4.12 µM |
| OCc1ccc2n1C[C@@H](c1ccc(O)cc1)OC2 | 21 | 14 | 5.01 |  |  |  |
| Cc1cc2c(c(=O)[nH]1)C(=O)O/C2=C\c1ccc(CO)n1-c1ccc(Cl)cc1 |  |  | 21.9 | < 50 | < 50 |  |
| Cc1cc2c(c(=O)[nH]1)C(=O)O/C2=C\c1ccc(CO)n1-c1ccccc1C |  |  |  | < 50 | < 50 | inhibition (Saccharomyces cerevisiae): < 50% |
| Cc1ccc(S(=O)(=O)Nc2cccc(C(=O)/C=C/c3ccc(O)cc3)c2)cc1 | 91 | 105 | 82.7 |  |  |  |
| Cc1cc2c(c(=O)[nH]1)C(=O)O/C2=C\c1ccc(CO)n1-c1ccc(F)cc1 |  |  | 20.7 | < 50 | < 50 |  |
